Measured values from ChEMBL document CHEMBL4312027, “Synthesis, characterization, and biological activity of a triphenylphosphonium-containing imidazolium salt against select bladder cancer cell lines” (Eur J Med Chem, 2020).
Active and inactive are the calls of the source. The rule behind the calls is not given here.

Experiments:
[1] = system: NCI/ADR-RES; assay: Growth inhibition of human NCI/ADR-RES cells assessed as growth percent at 10 uM incubated for 48 hrs by sulforhodamine B assay relative to control; assay type: functional; conditions: read-out: Activity
[2] = system: T47D; assay: Growth inhibition of human T47D cells assessed as growth percent at 10 uM incubated for 48 hrs by sulforhodamine B assay relative to control; assay type: functional; conditions: read-out: Activity
[3] = system: Mus musculus; assay: Antitumor activity against anesthetized BBN-induced bladder tumor mouse model assessed as increase in cleaved caspase 3 level in hyperplasia region at 1500 uM administered via intravesical instillation treated for 1 hr administered as 2 doses at 24 hrs interval and measured at 24 hrs after final treatment by hematoxylin and eosin staining based immunohistochemical analysis; assay type: functional, organism-based
[4] = system: RT-4; assay: Growth inhibition of human RT4 cells at 500 uM by Celltiter-Glo luminescent cell viability assay; assay type: functional, cell-based; conditions: TDE = time-dependent effect
Procedure, shortened: (§1)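 Cells seeded 10000/well, 24 h, then exposed in ATCC-recommended medium to 62.5–2000 μM (two-fold steps) or vehicle for the set time (5–60 min), then normal medium. After 24 h, plates equilibrated 30 min at room temperature, CellTiter-Glo added, 2 min at room temperature, luminescence read. Survival relative to vehicle control; quadruplicate.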

[5] = system: HOP-62; assay: Growth inhibition of human HOP62 cells assessed as growth percent at 10 uM incubated for 48 hrs by sulforhodamine B assay relative to control; assay type: functional; conditions: HOP-62, 48 h, read-out: Activity
[6] = system: CCRF-CEM; assay: Growth inhibition of human CCRF-CEM cells assessed as growth percent at 10 uM incubated for 48 hrs by sulforhodamine B assay relative to control; assay type: functional; conditions: read-out: Activity
[7] = system: UACC-62; assay: Growth inhibition of human UACC62 cells assessed as growth percent at 10 uM incubated for 48 hrs by sulforhodamine B assay relative to control; assay type: functional; conditions: UACC-62, 48 h, read-out: Activity
[8] = system: OVCAR-3; assay: Growth inhibition of human OVCAR3 cells assessed as growth percent at 10 uM incubated for 48 hrs by sulforhodamine B assay relative to control; assay type: functional; conditions: OVCAR-3, 48 h, read-out: Activity
[9] = system: COLO 205; assay: Growth inhibition of human COLO205 cells assessed as growth percent at 10 uM incubated for 48 hrs by sulforhodamine B assay relative to control; assay type: functional; conditions: COLO 205, 48 h, read-out: Activity
[10] = system: Mus musculus; assay: Antitumor activity against anesthetized BBN-induced bladder tumor mouse model assessed as increase in cleaved caspase 3 level in dysplasia region at 1500 uM administered via intravesical instillation treated for 1 hr administered as 2 doses at 24 hrs interval and measured at 24 hrs after final treatment by hematoxylin and eosin staining based immunohistochemical analysis; assay type: functional, organism-based
[11] = system: MOLT-4; assay: Growth inhibition of human MOLT4 cells assessed as growth percent at 10 uM incubated for 48 hrs by sulforhodamine B assay relative to control; assay type: functional; conditions: MOLT-4, 48 h, read-out: Activity
[12] = system: J82; assay: Cell cycle arrest in human J82 cells assessed as increase in cell accumulation at sub-G1 phase at 250 to 500 uM incubated for 1 hr measured after culturing in normal medium for 24 hrs by propidium iodide/RNase staining based FACScan flow cytometry analysis; assay type: functional
Procedure, shortened: (§2)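 Seeded at 300,000 cells/well in triplicate per treatment; 24 h later exposed to 250 or 500 μM or vehicle for 1 h. After 24 h in normal media, media plus cells were collected, washed, fixed in cold 70% ethanol (4 °C, 30 min), treated with phosphate citric acid buffer, stained with PI/RNase and gated for sub-G1 by flow cytometry.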

[13] = system: RT-4; assay: Growth inhibition of human RT4 cells measured after 1 hr by Celltiter-Glo luminescent cell viability assay; assay type: functional; conditions: RT-4, 1 h; procedure, shortened: as §1
[14] = system: RT-112; assay: Growth inhibition of human RT112 cells at 500 uM by Celltiter-Glo luminescent cell viability assay; assay type: functional, cell-based; conditions: TDE = time-dependent effect; procedure, shortened: as §1
[15] = system: K562; assay: Growth inhibition of human K562 cells assessed as growth percent at 10 uM incubated for 48 hrs by sulforhodamine B assay relative to control; assay type: functional; conditions: K562, 48 h, read-out: Activity
[16] = system: EKVX; assay: Growth inhibition of human EKVX cells assessed as growth percent at 10 uM incubated for 48 hrs by sulforhodamine B assay relative to control; assay type: functional; conditions: read-out: Activity
[17] = system: UMUC3; assay: Cell cycle arrest in human UM-UC-3 cells assessed as increase in cell accumulation at sub-G1 phase at 250 to 500 uM incubated for 1 hr measured after culturing in normal medium for 24 hrs by propidium iodide/RNase staining based FACScan flow cytometry analysis; assay type: functional; procedure, shortened: as §2
[18] = system: A498; assay: Growth inhibition of human A498 cells assessed as growth percent at 10 uM incubated for 48 hrs by sulforhodamine B assay relative to control; assay type: functional; conditions: A498, 48 h, read-out: Activity
[19] = system: A549; assay: Growth inhibition of human A549/ATCC cells assessed as growth percent at 10 uM incubated for 48 hrs by sulforhodamine B assay relative to control; assay type: functional; conditions: A549, 48 h, read-out: Activity
[20] = system: Malme-3M; assay: Growth inhibition of human MALME-3M cells assessed as growth percent at 10 uM incubated for 48 hrs by sulforhodamine B assay relative to control; assay type: functional; conditions: read-out: Activity
[21] = system: UMUC3; assay: Growth inhibition of human UM-UC-3 cells measured after 1 hr by Celltiter-Glo luminescent cell viability assay; assay type: functional; conditions: UMUC3, 1 h; procedure, shortened: as §1
[22] = system: 5637; assay: Growth inhibition of human 5637 cells measured after 1 hr by Celltiter-Glo luminescent cell viability assay; assay type: functional; conditions: Homo sapiens, 5637, 1 h
Procedure, shortened: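 Seeded at 10000 cells/well and grown 24 h, then exposed to 62.5–2000 μM (two-fold steps) or vehicle in growth medium for 1 h. Medium was replaced with normal medium for 24 h before CellTiter-Glo luminescence was read. Survival was expressed relative to vehicle, with quadruplicate wells, and GI50 was calculated.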

[23] = system: KM12; assay: Growth inhibition of human KM12 cells assessed as growth percent at 10 uM incubated for 48 hrs by sulforhodamine B assay relative to control; assay type: functional; conditions: KM12, 48 h, read-out: Activity
[24] = system: PC-3; assay: Growth inhibition of human PC3 cells assessed as growth percent at 10 uM incubated for 48 hrs by sulforhodamine B assay relative to control; assay type: functional; conditions: PC-3, 48 h, read-out: Activity
[25] = system: SK-MEL-28; assay: Growth inhibition of human SK-MEL-28 cells assessed as growth percent at 10 uM incubated for 48 hrs by sulforhodamine B assay relative to control; assay type: functional; conditions: SK-MEL-28, 48 h, read-out: Activity
[26] = system: RT-112; assay: Induction of apoptosis in human RT112 cells assessed as increase in caspase 9 cleavage at 250 uM incubated for 1 hr and measured immediately after treatment by Western blot analysis; assay type: functional, cell-based
Procedure, shortened: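 RT112 seeded 300,000/well; after 24 h, 250 or 500 μM or vehicle. Cells plus floating debris harvested immediately or 24 h after treatment, lysed in RIPA with protease inhibitors. About 30 μg protein heated 10 min at 95 °C with DTT, run on SDS-PAGE. Immunoblotted for PARP and caspase 9, Ran as loading control, ECL detection.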

[27] = system: BT-549; assay: Growth inhibition of human BT549 cells assessed as growth percent at 10 uM incubated for 48 hrs by sulforhodamine B assay relative to control; assay type: functional; conditions: BT-549, 48 h, read-out: Activity

In the case of [Br-].[Br-].c1ccc([P+](CCCc2n(Cc3ccc4ccccc4c3)c3ccccc3[n+]2Cc2ccc3ccccc3c2)(c2ccccc2)c2ccccc2)cc1, the growth at 10 µM [1] is reported as 83.7%, the growth at 10 µM [2] is reported as 56.9% and the Activity [3] is reported as “Active”. For the same molecule, the “growth inhibition (GI)” value [4] was “Tde”, the growth at 10 µM [5] was 61.6% and the growth at 10 µM [6] was 43.1%. The growth at 10 µM [7] was 37.8%, the growth at 10 µM [8] was 75.8% and the growth at 10 µM [9] was 44.7%. For the same molecule, the Activity [10] was “Active”, the growth at 10 µM [11] was 57.6% and the Activity [12] was “Active”. For the same molecule, the GI50 [13] was 150 µM, the “growth inhibition (GI)” value [14] was “Tde” and the growth at 10 µM [15] was 23.7%. For the same molecule, the growth at 10 µM [16] was 59.4%, the Activity [17] was “Active” and the growth at 10 µM [18] was 67.2%. It also gave a growth at 10 µM [19] of 80.2%, a growth at 10 µM [20] of 65.2% and a GI50 [21] of 80 µM. For the same molecule, the GI50 [22] was 200 µM, the growth at 10 µM [23] was 32.2% and the growth at 10 µM [24] was 67.5%. For the same molecule, the growth at 10 µM [25] was 37.1%, the Activity [26] was “Active” and the growth at 10 µM [27] was 68.1%.
